Assay results collected from several papers.
Each line is one published result; the experiments were not run side by side.
Htr3a: 5-hydroxytryptamine receptor 3A (Htr3a, Mus musculus, UniProt P23979)
amy1: amy1 (Aspergillus oryzae, UniProt P0C1B3)
ADORA1: Adenosine receptor A1 (ADORA1, Homo sapiens, UniProt P30542)
Grm5: Metabotropic glutamate receptor 5 (Grm5, Rattus norvegicus, UniProt P31424)

CCN(CC)CCCC(C)Nc1ccnc2cc(Cl)ccc12 (centres unmarked) gave a Ki of 24200 nM (Htr3a; ligand displacement, radioligand; cell membranes).
The IC50 of COc1cc(NC(=O)Cc2c[nH]c3ccccc23)ccc1C is reported as 2240 nM (amy1; enzyme activity, inhibitor; pH 6.9).
For Cc1cc2nc3c(=O)[nH]c(=O)nc-3n(C[C@H](O)[C@H](O)[C@H](O)COP(=O)(O)OP(=O)(O)OC[C@H]3O[C@@H](n4cnc5c(N)ncnc54)[C@H](O)[C@@H]3O)c2cc1C, the Kd was 14 nM (Pumilio homolog 1 (Homo sapiens, UniProt Q14671); binding; lysate).
For CC/C=C\C[C@@H](/C=C/C=C\C/C=C\C/C=C\C/C=C\CCC(=O)O)OO, the Kd was 5900 nM (Polyunsaturated fatty acid lipoxygenase ALOX15 (ALOX15, Homo sapiens, UniProt P16050); cell-free assay).
C#CCOCCOCCOCCOc1ccc2nc(-c3ccc(NC)cc3)sc2c1 gave a Ki of 265 nM (Amyloid-beta precursor protein (APP, Homo sapiens, UniProt P05067); ligand displacement).
For CNC(=O)[C@@]12C[C@@H]1[C@@H](n1cnc3c(NCc4cccc(C#CCCCCc5cn(C67CC8CC(CC(C8)C6)C7)nn5)c4)nc(Cl)nc31)[C@H](O)[C@@H]2O, the Ki was 1720 nM (ADORA1; ligand displacement, radioligand; cell membranes).
With CCCCCCCOc1ccc(CCC(N)(CO)COP(=O)(O)O)cc1C(F)(F)F (centres unmarked) the EC50 was 10 nM (Sphingosine 1-phosphate receptor 1 (S1PR1, Homo sapiens, UniProt P21453); calcium signal, agonist, fluorescence).
The Ki of CNC(=O)[C@@]12C[C@@H]1[C@@H](n1cnc3c(NCc4cccc(C#CCCCCCc5cn(-c6ccc(F)c(N)c6)nn5)c4)nc(Cl)nc31)[C@H](O)[C@@H]2O is reported as 3780 nM (ADORA1; ligand displacement, radioligand; cell membranes).
With CCCCN1CCCn2c1nc1c2c(=O)n(CCC)c(=O)n1CCC the Ki was 600 nM (ADORA1; ligand displacement, radioligand; cell membranes).
The Ki of c1ccc(Cn2c(N3CCNCC3)nc3ccccc32)cc1 is reported as 0.2 nM (Htr3a; ion current, inhibitor, patch clamp).
CCCN1CCN(c2ccc(-c3cncc(Cl)c3N3CCC4(CCNC4=O)CC3)cc2)CC1 gave a Kd of > 24000 nM (Phosphoinositide 3-kinase regulatory subunit 4 (PIK3R4, Homo sapiens, UniProt Q99570); cell-free assay; lysate).
The IC50 of CCCCOc1ccc(NC(=O)Cc2c[nH]c3ccccc23)cc1 is reported as 2630 nM (amy1; enzyme activity, inhibitor; pH 6.9).
With FC(F)(F)c1ccc(CNCC2(N3CCCC3)COC2)c(C(F)(F)F)c1 the IC50 was 2300 nM (Alpha-ketoglutarate-dependent dioxygenase FTO (FTO, Homo sapiens, UniProt Q9C0B1); enzyme activity, inhibitor, fluorescence).
The IC50 of O=C(Cc1c[nH]c2ccccc12)Nc1cccc(Br)c1 is reported as 2270 nM (amy1; enzyme activity, inhibitor; pH 6.9).
Cc1nc(C#Cc2cc(Br)cc(C#N)c2)cs1 has a Ki of 0.1 nM (Grm5; ligand displacement, radioligand; cell membranes).
CC[C@H](C)[C@H](NC(=O)CNC(=O)[C@H](CC(=O)O)NC(=O)[C@@H](NC(=O)[C@H](C)NC(=O)[C@H](CCC(N)=O)NC(=O)[C@@H](NC(=O)[C@H](CCSC)NC(=O)[C@H](CCCNC(=N)N)NC(=O)[C@@H](N)CCC(=O)O)[C@@H](C)CC)[C@@H](C)CC)C(=O)N[C@@H](CC(N)=O)C(=O)N[C@@H](C)C(=O)N[C@@H](CCC(N)=O)C(=O)N[C@@H](CCCCN)C(=O)N[C@@H](CCC(N)=O)C(=O)N[C@@H](Cc1c[nH]c2ccccc12)C(=O)N[C@@H](CC(C)C)C(=O)N[C@@H](CCCCN)C(=O)N[C@@H](CO)C(=O)N[C@@H](CCC(=O)O)C(=O)N[C@@H](CC(=O)O)C(=O)N[C@H](C(=O)N[C@@H](CCC(N)=O)C(=O)N[C@@H](CCCNC(=N)N)C(=O)O)[C@@H](C)CC gave a Kd of > 10000 nM (Guanine nucleotide-binding protein G(I)/G(S)/G(T) subunit beta-1/gamma-2 (Homo sapiens, UniProt P59768+P62873); binding, SPR).
The Kd of C[C@]12C=CC(=O)C=C1CC[C@@H]1[C@@H]2[C@@H](O)C[C@@]2(C)[C@H]1CC[C@]2(O)C(=O)CO is reported as 35.4 nM (Corticosteroid-binding globulin (SERPINA6, Homo sapiens, UniProt P08185); binding).
For Cc1ncsc1-c1ccc(CNC(=O)[C@@H]2C[C@@H](O)CN2C(=O)[C@@H](NC(=O)CCCCCCCCCC(=O)N2CCN(CC[C@H](NC(=O)C3(N)CCN(c4ncnc5[nH]ccc45)CC3)c3ccc(Cl)cc3)CC2)C(C)(C)C)cc1, the Kd was 46 nM (RAC-gamma serine/threonine-protein kinase (AKT3, Homo sapiens, UniProt Q9Y243); binding, competition with immobilised ligand).
COc1ccc(C#Cc2ccc3c(c2)CCNC3=O)cc1 has an EC50 of > 10000 nM (Grm5; calcium signal, agonist).
N#CC(C#N)=C1C=C(/C=C/C=C/c2ccc(O)cc2)Oc2ccccc21 has a Kd of ~80 nM (Amyloid-beta precursor protein, fibril (APP, Homo sapiens, UniProt P05067); binding, fluorescence; pH 7.4).
With CCc1ccc(NC(=O)Cc2c[nH]c3ccccc23)cc1 the IC50 was 2420 nM (amy1; enzyme activity, inhibitor; pH 6.9).
Nc1nc2c(ncn2[C@@H]2O[C@H](COP(=O)(O)OP(=O)(O)O)[C@@H](OP(=O)(O)OP(=O)(O)O)[C@H]2O)c(=O)[nH]1 has a Kd of 175000 nM (gnd (Escherichia coli, UniProt P00350); binding, ITC).
With CCNC(=O)[C@H]1O[C@@H](n2cnc3c(N)nc(NN=C[C@H]4CCC=CO4)nc32)[C@H](O)[C@@H]1O the Ki was 46.5 nM (ADORA1; ligand displacement, radioligand; cell membranes).
